Experimental data from ChEMBL document CHEMBL1124622, “Synthesis and antiviral activity of 3'-C-cyano-3'-deoxynucleosides” (J Med Chem, 1989).
Values after ≈ are worked out from the molar mass of the structure shown.

What was measured:
Semliki Forest virus = assay: Minimum inhibitory concentration against forest virus in Vero cell cultures; type: functional
Summary of the method: (§1)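 Confluent HeLa, Vero or primary rabbit kidney cell cultures in microtiter trays are inoculated with 100 CCID50 of virus. After 1 h adsorption, residual virus is removed and cells are incubated with varying compound concentrations. Cytopathogenicity is recorded once it is complete in untreated virus-infected controls. MIC is the concentration inhibiting virus-induced cytopathogenicity.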

HeLa [1] = assay: (§2) Minimum inhibitory concentration against polio virus 1 in HeLa cell cultures; type: functional; conditions: Homo sapiens; summary of the method: as §1
[2] = (§3) Minimum cytotoxic concentration in primary rabbit kidney cell cultures; type: cell-based, Oryctolagus cuniculus; conditions: primary rabbit kidney cells
[3] = (§4) Minimum cytotoxic concentration in HeLa cell cultures; type: cell-based; conditions: human, HeLa cells
Human respirovirus 3 = assay: (§5) Minimum inhibitory concentration against parainfluenza 3 virus in Vero cell cultures; type: functional; summary of the method: as §1
HeLa [4] = assay: (§6) Minimum inhibitory concentration against Coxsackie virus B4 in HeLa cell cultures; type: functional; conditions: Homo sapiens; summary of the method: as §1
[5] = system: Mammalian orthoreovirus 1; assay: (§7) Minimum inhibitory concentration against reovirus in Vero cell cultures; type: functional; summary of the method: as §1
[6] = inimum cytotoxic concentration in Vero cell cultures; type: cell-based; conditions: chlorocebus sabaeus, Vero cells
HeLa [7] = assay: (§8) Minimum inhibitory concentration against Vesicular stomatitis virus in HeLa cell cultures; type: functional; conditions: Homo sapiens; summary of the method: as §1
[8] = system: Vesicular stomatitis virus; assay: (§9) Minimum inhibitory concentration against Vesicular stomatitis virus in primary rabbit kidney cell cultures; type: functional; summary of the method: as §1
Sindbis virus = assay: Minimum inhibitory concentration against Sindbis virus in Vero cell cultures; type: functional; summary of the method: as §1
[9] = system: Human immunodeficiency virus 1; assay: Effective dose against HIV-1 induced cytopathogenicity in human MT-4 cell.; type: functional; conditions: Human immunodeficiency virus 1, MT4; read-out: ED50 (the source's name)
Summary of the method: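 HIV (HTLV-III_B) is taken from the culture supernatant of a persistently infected HUT-78 line. Human MT-4 lymphocytes are infected and the assay scores inhibition of virus-induced cytopathogenicity. ED50 is the dose giving 50% protection of MT-4 cells against the viral cytopathic effect.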

Vaccinia virus = assay: (§10) Minimum inhibitory concentration against Vaccinia virus in primary rabbit kidney cell cultures; type: functional; conditions: Orthopoxvirus vaccinia; summary of the method: as §1
Homo sapiens = organism: Homo sapiens; assay: Cytotoxic dose against uninfected human MT-4 cell; type: functional; conditions: MT4, read-out: CD50 (the source's name)
Summary of the method: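 Cytotoxicity counterpart of the HIV assay: uninfected human MT-4 lymphocytes exposed to the compounds. CD50 is the dose that reduces viability of these uninfected cells by 50%.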

Coxsackievirus B4 [10] = assay: (§11) Minimum inhibitory concentration against Coxsackie virus B4 in Vero cell cultures; type: functional; conditions: Enterovirus B; summary of the method: as §1
[11] = system: Moloney murine sarcoma virus; assay: In vitro effective dose against Moloney murine sarcoma virus induced transformation of C3H embryo fibroblast cells.; type: functional; conditions: read-out: ED50 (the source's name)
Summary of the method: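 C3H mouse embryo cells are seeded at 20 000 cells/mL per well and grown 24 h. They are infected with 80 foci-forming units of Moloney MSV for 90 min, then given fresh medium with varying compound concentrations. Transformation is examined microscopically after 6-7 days. ED50 is the dose giving a 50% reduction in transformation.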

[12] = In vitro minimum cytotoxic concentration in C3H embryo fibroblast cells.; type: functional; conditions: Mus musculus
Summary of the method: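 Minimal cytotoxic concentration in C3H mouse embryo cells, run in the same 48-well setup as the MSV transformation assay: the concentration producing microscopically visible alteration of cell morphology.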

Vero [13] = assay: as §5; type: functional, Human respirovirus 3; conditions: Chlorocebus sabaeus; summary of the method: as §1
HeLa [14] = assay: as §4; type: functional; conditions: Homo sapiens
Oryctolagus cuniculus [15] = organism: Oryctolagus cuniculus; assay: as §3; type: functional
Vero [16] = assay: (§12) Minimum cytotoxic concentration in Vero cell cultures; type: functional; conditions: Chlorocebus sabaeus
[17] = as §12; type: cell-based; conditions: chlorocebus sabaeus, Vero cells
Enterovirus C = assay: as §2; type: functional; summary of the method: as §1
Coxsackievirus B4 [18] = assay: as §6; type: functional; conditions: Enterovirus B; summary of the method: as §1
Reovirus sp. = assay: as §7; type: functional; summary of the method: as §1
[19] = system: Vesicular stomatitis virus; assay: as §8; type: functional; summary of the method: as §1
Coxsackievirus = assay: as §11; type: functional; summary of the method: as §1
Oryctolagus cuniculus [20] = organism: Oryctolagus cuniculus; assay: Minimum inhibitory concentration against Herpes simplex virus 2 (G) in primary rabbit kidney cell cultures; type: functional; summary of the method: as §1
Oryctolagus cuniculus [21] = organism: Oryctolagus cuniculus; assay: Minimum inhibitory concentration against Herpes simplex virus 1(KOS) in primary rabbit kidney cell cultures; type: functional; summary of the method: as §1
Oryctolagus cuniculus [22] = organism: Oryctolagus cuniculus; assay: as §9; type: functional; summary of the method: as §1
Oryctolagus cuniculus [23] = organism: Oryctolagus cuniculus; assay: as §10; type: functional; summary of the method: as §1
Oryctolagus cuniculus [24] = organism: Oryctolagus cuniculus; assay: Minimum cytotoxic concentration in primary rabbit kidney cell cultures

SMILES	MIC (Semliki Forest virus) [µg/mL]	MIC (HeLa [1]) [µg/mL]	MCC [2] [µg/mL]	MCC [3] [µg/mL]	MIC (Human respirovirus 3) [µg/mL]	MIC (HeLa [4]) [µg/mL]	MIC [5] [µg/mL]	MIC (HeLa [7]) [µg/mL]	MIC [8] [µg/mL]	MIC (Sindbis virus) [µg/mL]	EC50 [9] [µM]	MIC (Vaccinia virus) [µg/mL]	CC50 (Homo sapiens) [µM]	MIC (Coxsackievirus B4 [10]) [µg/mL]	EC50 [11] [µg/mL]	MCC [12] [µg/mL]	MCC [17] [µg/mL]	also measured
CC(C)(C)[Si](C)(C)OC[C@H]1O[C@@H](n2cnc3c(N)ncnc32)[C@H](O[Si](C)(C)C(C)(C)C)[C@H]1C#N	> 40	> 40	> 100	> 100	> 10	> 40	> 10	> 40	> 40	20 (≈ 39.6 µM)	> 16	> 40	25	20 (≈ 39.6 µM)	16 (≈ 31.7 µM)	80	–	MCC [6]: > 40 µg/mL
Nc1ncnc2c1ncn2C[C@H](O)CO [(S)-DHPA]	> 400	> 400	–	–	–	2 (≈ 9.56 µM)	7 (≈ 33.5 µM)	> 400	20 (≈ 95.6 µM)	> 400	–	20 (≈ 95.6 µM)	–	100 (≈ 478 µM)	–	–	–	MIC (Vero [13]): 150 µg/mL (≈ 717 µM); MCC (HeLa [14]): > 400 µg/mL; MCC (Oryctolagus cuniculus [15]): ≥ 400 µg/mL; MCC (Vero [16]): 400 µg/mL
CC(C)(C)[Si](C)(C)OCC1OC(n2ccc(N)nc2=O)C(O[Si](C)(C)C(C)(C)C)C1C#N (stereo not given)	> 4	> 1	> 10	> 4	> 4	> 1	> 4	> 1	> 4	> 4	> 3.2	> 4	6.1	> 4	> 1.6	8	10	–
Cc1cn([C@H]2C[C@H](C#N)[C@@H](CO)O2)c(=O)[nH]c1=O	> 10	> 100	100	200	> 10	> 100	> 10	> 100	> 40	> 10	> 16	20 (≈ 79.6 µM)	30	> 10	> 16	80	> 10	–
N#C[C@H]1[C@@H](O)[C@H](n2cnc3c(N)ncnc32)O[C@@H]1CO	20 (≈ 72.4 µM)	–	> 400	> 200	> 100	–	–	–	> 400	10 (≈ 36.2 µM)	> 1.6	–	3.8	–	8.5 (≈ 30.8 µM)	> 40	100	MIC (Enterovirus C): > 100 µg/mL; MIC (Coxsackievirus B4 [18]): 200 µg/mL (≈ 724 µM); MIC (Reovirus sp.): > 40 µg/mL; MIC [19]: > 100 µg/mL; MIC (Coxsackievirus): > 100 µg/mL
NC(=O)c1ncn([C@@H]2O[C@H](CO)[C@@H](O)[C@H]2O)n1 [RIBAVIRIN]	300 (≈ 1230 µM)	70 (≈ 287 µM)	–	> 200	40 (≈ 164 µM)	70 (≈ 287 µM)	70 (≈ 287 µM)	20 (≈ 81.9 µM)	–	70 (≈ 287 µM)	–	–	–	100 (≈ 409 µM)	–	–	> 400	MIC (Oryctolagus cuniculus [20]): > 400 µg/mL; MIC (Oryctolagus cuniculus [21]): > 400 µg/mL; MIC (Oryctolagus cuniculus [22]): 300 µg/mL (≈ 1230 µM); MIC (Oryctolagus cuniculus [23]): 10 µg/mL (≈ 40.9 µM); MCC (Oryctolagus cuniculus [24]): > 400 µg/mL
Nc1ncnc2c1ccn2[C@@H]1O[C@H](CO)[C@@H](O)[C@H]1O [TUBERCIDIN]	> 0.1	0.4 (≈ 1.5 µM)	–	> 0.4	> 0.1	0.4 (≈ 1.5 µM)	> 0.1	0.07 (≈ 0.263 µM)	0.07 (≈ 0.263 µM)	0.2 (≈ 0.751 µM)	–	0.1 (≈ 0.376 µM)	–	> 0.1	–	–	0.4	MCC (Oryctolagus cuniculus [24]): > 0.4 µg/mL
CC(C)(C)[Si](C)(C)OC[C@H]1O[C@@H](n2ccc(=O)[nH]c2=O)[C@H](O[Si](C)(C)C(C)(C)C)[C@@H]1C#N	> 4	> 10	> 10	> 40	> 4	> 10	> 4	> 10	> 4	> 4	3.2	> 4	6.6	> 4	5.6 (≈ 11.6 µM)	> 8	> 10	–
